In ChEMBL document CHEMBL1130190, “Thromboxane modulating agents. 3. 1H-imidazol-1-ylalkyl- and 3-pyridinylalkyl-substituted 3-[2-[(arylsulfonyl)amino]ethyl]benzenepropanoic acid derivatives as dual thromboxane synthase inhibitor/thromboxane receptor antagonists” (J Med Chem, 1997):

Assays:
Thromboxane-A synthase = biological target: T1, Thromboxane-A synthase (Homo sapiens, UniProt P24557); assay: Activity against human platelet microsome Thromboxane synthase
T1 sequence (P24557 whole entry): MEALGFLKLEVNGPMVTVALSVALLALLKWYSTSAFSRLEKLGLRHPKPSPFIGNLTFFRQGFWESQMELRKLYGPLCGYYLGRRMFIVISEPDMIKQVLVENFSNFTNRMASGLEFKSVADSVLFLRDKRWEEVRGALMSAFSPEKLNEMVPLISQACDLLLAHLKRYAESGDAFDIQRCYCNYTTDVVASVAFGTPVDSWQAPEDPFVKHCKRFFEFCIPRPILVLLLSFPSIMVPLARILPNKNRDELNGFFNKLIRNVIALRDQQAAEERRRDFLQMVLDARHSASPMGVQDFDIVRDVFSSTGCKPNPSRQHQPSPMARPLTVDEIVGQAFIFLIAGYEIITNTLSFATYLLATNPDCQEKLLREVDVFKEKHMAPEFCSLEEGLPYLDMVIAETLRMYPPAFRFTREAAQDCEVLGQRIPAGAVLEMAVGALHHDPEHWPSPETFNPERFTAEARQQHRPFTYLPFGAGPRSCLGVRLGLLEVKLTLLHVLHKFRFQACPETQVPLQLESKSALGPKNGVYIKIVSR

[1] = biological target: T2, Thromboxane A2 receptor (Rattus norvegicus) (UniProt P34978); assay: Antagonist activity against TXA2 receptor measured by inhibition of U-46,619-induced contractions of rat aorta; assay type: functional, tissue-based
T2 sequence (whole entry): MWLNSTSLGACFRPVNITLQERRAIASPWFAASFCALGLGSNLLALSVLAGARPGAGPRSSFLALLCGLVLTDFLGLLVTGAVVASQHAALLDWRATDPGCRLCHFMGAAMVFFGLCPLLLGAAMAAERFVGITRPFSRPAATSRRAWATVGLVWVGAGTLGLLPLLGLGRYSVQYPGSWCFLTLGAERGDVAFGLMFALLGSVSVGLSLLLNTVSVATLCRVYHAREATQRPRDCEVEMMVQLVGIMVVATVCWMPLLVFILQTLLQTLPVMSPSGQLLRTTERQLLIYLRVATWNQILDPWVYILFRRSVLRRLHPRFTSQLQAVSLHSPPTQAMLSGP
Outline: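 Spirally cut rat aortic strips held under 1 g resting tension for isometric recording in Krebs-bicarbonate at 37 °C, oxygenated, equilibrated 2 h. Primed with U46619 for 10 min, washed, and rested 1 h. Cumulative U46619 (1–100 nM) contraction curves were run before and after 15 min compound exposure (1 h for footnoted entries) at several concentrations. Antagonism was derived from the shifted curves.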

IC50 (Thromboxane-A synthase)	pA2 [1]	SMILES
29 nM	7.71	CCCS(=O)(=O)NCCc1cc(CCC(=O)O)cc(Cc2cccnc2)c1
	9.44	O=C(O)CCc1cc(CCNS(=O)(=O)c2ccc(Br)cc2)cc(Cc2cccnc2)c1
45 nM	8.8	O=C(O)CCc1cc(CCNS(=O)(=O)c2ccccc2)cc(Cc2cccnc2)c1
22 nM	7.69	CN(C)S(=O)(=O)NCCc1cc(CCC(=O)O)cc(Cc2cccnc2)c1
43 nM	7.81	O=C(O)CCc1cc(CCNS(=O)(=O)N2CCCCC2)cc(Cc2cccnc2)c1
	9.4	O=C(O)CCc1cc(CCNS(=O)(=O)c2ccc(Cl)cc2)cc(Oc2cccnc2)c1
22 nM	7.96	O=C(O)CCc1cc(CCNC(=O)c2ccccc2)cc(Cc2cccnc2)c1
	9.39	O=C(O)CCc1cc(CCNS(=O)(=O)c2ccc(Cl)cc2)cc(Cc2cccnc2)c1
	8.71	O=C(O)CCc1cccc(CCNS(=O)(=O)c2ccc(Cl)cc2)c1
39 nM	8.1	CC(C)(C)CS(=O)(=O)NCCc1cc(CCC(=O)O)cc(Cc2cccnc2)c1
22 nM	8	O=C(O)CCc1cc(CCNS(=O)(=O)N2CCCC2)cc(Cc2cccnc2)c1
43 nM	7.81	O=C(O)CCc1cc(CCNS(=O)(=O)C2CCCCC2)cc(Cc2cccnc2)c1
	7.09	O=C(O)COc1ccc(CCNS(=O)(=O)c2ccccc2)cc1
	8.85	O=C(O)CCn1cc(Cc2cccnc2)c2cc(NS(=O)(=O)c3ccc(F)cc3)ccc21
	8.2	O=C(O)CCn1cc(Cn2ccnc2)c2cc(NS(=O)(=O)c3ccc(F)cc3)ccc21
	10.2	CC(c1cccnc1)c1cc(CCNS(=O)(=O)c2ccc(Cl)cc2)cc(CCC(=O)O)c1 (configuration not stated)
27 nM	7.8	O=C(O)CCc1cc(CCCS(=O)(=O)c2ccccc2)cc(Cc2cccnc2)c1
	8.8	Cc1c(Cn2ccnc2)c2cc(CCC(=O)O)ccc2n1CCNS(=O)(=O)c1ccc(F)cc1
38 nM	8.32	O=C(O)CCc1cc(CCNS(=O)(=O)Nc2ccc(Cl)cc2)cc(Cc2cccnc2)c1
	10	C=C(c1cccnc1)c1cc(CCNS(=O)(=O)c2ccc(Cl)cc2)cc(CCC(=O)O)c1
18 nM	7.89	O=C(O)CCc1cc(CCNS(=O)(=O)c2ccccc2)cc(Cn2ccnc2)c1
20 nM	8.9	O=C(O)CCc1cc(CCNS(=O)(=O)c2ccc(F)cc2)cc(Cc2cccnc2)c1
54 nM	6.78	CN(CCc1cc(CCC(=O)O)cc(Cc2cccnc2)c1)S(=O)(=O)c1ccc(Cl)cc1
38 nM	8.54	O=C(O)CCc1cc(CCNS(=O)(=O)c2ccc(Cl)cc2)cc(Cn2ccnc2)c1
29 nM	7.43	CCN(CC)S(=O)(=O)NCCc1cc(CCC(=O)O)cc(Cc2cccnc2)c1
37 nM	8.98	Cc1ccc(S(=O)(=O)NCCc2cc(CCC(=O)O)cc(Cc3cccnc3)c2)cc1
	9.07	CC(O)(c1cccnc1)c1cc(CCNS(=O)(=O)c2ccc(Cl)cc2)cc(CCC(=O)O)c1 (configuration not stated)
48 nM	< 6	O=C(O)CCc1cc(CCS(=O)(=O)c2ccccc2)cc(Cc2cccnc2)c1
	9.16	Cc1c(Cc2cccnc2)c2cc(CCC(=O)O)ccc2n1CCNS(=O)(=O)c1ccc(F)cc1
	9.06	O=C(O)CCc1cc(CCNS(=O)(=O)c2ccccc2)cc(Oc2cccnc2)c1
